# Screens from PubChem BioAssay.
# CYP2C19 inhib – blockers of cytochrome P450 2C19 activity – biochemical, luminescence, ADME assay, primary screen; P33261; CYP2C19 Supersomes, luciferin-H EGE luminescence, 30 min; inhibition, % at 5 µM; 21% of 96,000 active; AID 778, 2007;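 active = CYP2C19 inhibition above a set limit at 5 µM in the primary screen, cut at about 50% in these data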;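 also: plate controls were negative control wells for no effect and 2.5 mM tranylcypromine positive control for full effect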
# Target sequence (P33261 whole entry, looked up): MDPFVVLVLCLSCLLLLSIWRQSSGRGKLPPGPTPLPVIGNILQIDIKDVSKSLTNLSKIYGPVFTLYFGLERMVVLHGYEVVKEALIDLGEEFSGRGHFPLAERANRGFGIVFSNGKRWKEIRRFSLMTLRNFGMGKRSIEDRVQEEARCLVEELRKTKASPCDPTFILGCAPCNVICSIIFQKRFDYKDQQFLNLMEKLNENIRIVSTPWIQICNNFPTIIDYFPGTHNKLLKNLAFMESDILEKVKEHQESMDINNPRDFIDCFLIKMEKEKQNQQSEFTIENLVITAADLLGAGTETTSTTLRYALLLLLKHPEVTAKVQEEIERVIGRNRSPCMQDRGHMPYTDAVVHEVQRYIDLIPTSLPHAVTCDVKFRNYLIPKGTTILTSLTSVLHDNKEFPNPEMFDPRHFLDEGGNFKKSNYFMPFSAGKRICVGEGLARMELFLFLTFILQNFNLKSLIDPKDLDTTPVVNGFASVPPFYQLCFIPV
# CYP2C19 act – human CYP2C19 activators, primary screen, biochemical, luminescence | recombinant CYP2C19, luciferin-H EGE luminescence; stronger effect = higher value; 0 = fully inhibited enzyme, 1 = untreated enzyme | activation factor at 5 µM | 96,000 tested, under 10 active | AID 1025, 2008;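 active = activation factor of at least 2 at 5 µM in the primary screen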;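 also: 0 = wells with 2.5 mM tranylcypromine and 1 = vehicle-only wells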
# Ecoli WT expand – growth inhibitors of wild-type E. coli, primary screen, strain BW25113, expanded library, OD600. OD600 absorbance. growth inhibition, % at 100 µM. 0.15% of 98,000 active;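 active = growth inhibition above about 50% at one test dose, limit read from the data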;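 also: growth measured after 20 h incubation at 37 °C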
# CYP2C9 inh – blockers of cytochrome P450 2C9 activity – biochemical, luminescence, ADME assay, primary screen; P11712; CYP2C9 Supersomes, luciferin-H conversion; inhibition, % at 5 µM; 20% of 96,000 active;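 active = blocking of liver enzyme CYP2C9 beyond about 50% at 5 µM, limit read from the data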
# Ecoli tolC – growth inhibitors of E. coli tolC mutant, primary screen, strain BW25113 ΔtolC::kan, 384-well. OD615. growth inhibition, % at 10 µM (by protocol). 2.2% of 65,000 active. AID 573, 2007;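 active = growth inhibition at or above a cutoff equal to the mean over every tested compound plus 3 SD, cut at about 60% in these data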;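 also: growth measured after 20 h incubation at 37 °C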
#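 Test system – E. coli BW25113 ΔtolC::kan, tolC deletion mutant strain · Detection – OD at 615 nm · Buffer or medium – LB with kanamycin 50 µg/mL · Times – 20 h compound exposure of bacteria at 37 °C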
# CYP2C9 act – human CYP2C9 activators, primary screen, biochemical, luminescence; recombinant CYP2C9, luciferin-H conversion; stronger effect = higher value; factor 1 = untreated enzyme, 0 = blocked; activation factor at 5 µM; 1.4% of 96,000 active;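 active = activation factor of 2 or more for CYP2C9 at a 5 µM dose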;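 also: 0 = sulfaphenazole-blocked wells and 1 = vehicle-only wells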
# Numbers without * were called inactive; . = no result given. A selection: hits, their analogues and other compounds. The true share with any hit is near 29%.
SMILES,CYP2C19 inhib,CYP2C19 act,Ecoli WT expand,CYP2C9 inh,Ecoli tolC,CYP2C9 act
CCOC(=O)C1CCN(c2cc(=O)n(Cc3ccc(F)cc3)c(=O)[nH]2)CC1,-5,1.1,0,26,-28,0.7
Cc1ccc(C(=O)NCC(=O)OCC(=O)c2c(N)n(C)c(=O)n(C)c2=O)s1,7,0.9,10,58*,-2,0.4
COc1cc(NS(=O)(=O)c2ccc(OC)c(OC)c2)cc(OC)c1,100*,0,5,74*,8,0.3
O=C1c2ccccc2C(=O)N1CCCCSc1nnnn1-c1ccccc1,48,0.5,-13,51*,44,0.5
O=C(NCC1CCCO1)c1onc(CSc2ccc(F)c(F)c2)c1C(=O)O (stereo not given),20,0.8,-8,18,.,0.8
Cc1cc(C)nc(/N=C(/NC(=O)Nc2cccc(Cl)c2)Nc2ccccc2)n1,4,1,-12,20,.,0.8
CCCOc1ccc(CSc2nnc(CCC)n2N)cc1,66*,0.3,6,55*,-3,0.5
O=C1CC(c2ccccc2)Cc2nc3nc(C(F)(F)F)nn3cc21 (stereo not given),49,0.5,0,62*,.,0.4
C=CCn1c(SCC(=O)Nc2ccc3c(c2)OCO3)nc2ccccc2c1=O,-7,1.1,-6,30,11,0.7
CCOc1cc2[nH]c(=O)n(CCCC(=O)NCc3ccc(OC)cc3)c(=O)c2cc1OCC,16,0.8,-1,47,.,0.5
COC(=O)C1=C(C(=O)OC)C2(OC1c1cccc(F)c1)C(=O)c1ccccc1C2=O (stereo not given),20,0.8,2,29,.,0.7
Cc1ccc2occ(C(c3nnnn3C3CCCC3)N3CCN(C(=O)c4ccco4)CC3)c(=O)c2c1 (stereo not given),82*,0.2,6,83*,6,0.2
O=C(Nc1nnc(COc2ccccc2)s1)c1ccco1,11,0.9,-13,21,-13,0.8
CCCC(c1nnnn1C1CCCCC1)N1CCN(c2ncccn2)CC1 (stereo not given),36,0.6,-6,81*,3,0.2
COc1cccc(C2C(C#N)=C(N)OC3=C2C(=O)CCC3)c1OC(=O)c1ccco1 (stereo not given),-5,1.1,2,5,1,0.9
CSc1nc(C)c2c(c1C#N)CCCC2,18,0.8,9,-27,12,1.3
O=C(Nc1ccc2c(c1)OCO2)C1CCN(S(=O)(=O)Cc2ccccc2)CC1,46,0.5,-1,55*,2,0.4
COC(=O)c1ccccc1S(=O)(=O)Nc1ccc(OC)nc1,85*,0.2,3,23,-15,0.8
COC(=O)c1sc2nc(N3CCCCC3)c3c(c2c1N)CCCC3,37,0.6,-4,72*,.,0.3
Cc1ccc(-c2cc(C(F)F)n3ncc(C(=O)Nc4ccc(S(=O)(=O)Nc5ccccc5C)cc4)c3n2)cc1,6,0.9,-12,82*,.,0.2
CCCc1ccc(C(C)NC(=O)c2cnccn2)cc1 (stereo not given),76*,0.2,-1,53*,5,0.5
CCN1CCN(S(=O)(=O)c2cc(C)c(OC)cc2C)CC1,28,0.7,-2,-74,-13,1.7
Cc1ccc(C)c(NC(=O)CSc2nc3c(c(=O)n2C)SC(C)C3)c1 (stereo not given),17,0.8,7,66*,2,0.3
Nc1cc(N)nc(SCc2cc(=O)oc3cc4c(cc23)CCC4)n1,50*,0.5,5,-27,20,1.3
O=[N+]([O-])c1cc(C(F)(F)F)ccc1Sc1ccc2ccccc2n1,-2,1,-3,-3,.,1
SMILES,CYP2C19 inhib,CYP2C19 act,Ecoli WT expand,CYP2C9 inh,Ecoli tolC,CYP2C9 act
Cc1c(NC(=O)NCc2ccccc2)c(=O)n(-c2ccccc2)n1C,-8,1.1,8,-9,-4,1.1
O=C(c1ccccc1F)N(Cc1ccc(F)cc1)C1CCS(=O)(=O)C1 (stereo not given),83*,0.2,5,15,-19,0.9
CCC(=O)Nc1nc(=S)ss1,23,0.8,14,99*,.,0
O=C(OCc1nnc(-c2ccccc2)o1)c1cc(=O)c2ccccc2o1,0,1,3,-5,-14,1.1
N#Cc1cc(-c2ccccc2)cnc1Cl,11,0.9,6,-1,.,1
CCC(=O)Nc1ccc(Oc2ccc3c(c2)C(=O)N(c2ccc(O)cc2)C3=O)cc1,77*,0.2,-6,32,.,0.7
NC(=O)CCn1nc(-c2ccc(Cl)cc2)c2ccccc2c1=O,57*,0.4,-5,32,7,0.7
COC(=O)C1=C(C)OC(N)=C(C#N)C1c1ccc(OC)c(OC)c1OC (stereo not given),58*,0.4,3,54*,4,0.5
CCN(CCNC(=O)Nc1ccc(Cl)cc1)c1ccccc1,59*,0.4,6,26,47,0.7
Nc1nc(SCC(=O)N2CCCc3ccccc32)n(-c2ccccc2)n1,75*,0.3,8,34,10,0.7
COc1ccc(-c2nn(C)c(=O)c3ccccc23)cc1NC(=O)COc1ccc(C)cc1,26,0.7,-3,17,.,0.8
C=CCNC(=O)c1ccccc1NC(=O)c1ccccc1,27,0.7,-4,49,12,0.5
CN(C)c1nc(N)nc(Cn2ccnc2)n1,54*,0.5,2,-6,2,1.1
CNC(=O)CN(c1cc(C)ccc1OC)S(=O)(=O)c1ccc(C)cc1,11,0.9,0,7,0,0.9
COc1ccc(-n2c(C)cc(C(=O)COC(=O)Cn3cnc4ccccc43)c2C)cc1,11,0.9,16,6,63*,0.9
Cc1c(C(=O)OCC(=O)N2CC(=O)Nc3ccccc32)oc2ccccc12,-23,1.2,-6,3,.,1
Cc1cccc(Nc2nn3c(=O)c4ccccc4nc3s2)c1,15,0.8,2,26,-16,0.7
OC1CCN(Cc2cccc(Oc3ccccc3)c2)CC1,11,0.9,0,2,12,1
CN1CC(=O)N(CC(=O)NCc2ccc3c(c2)OCO3)C1=O,-6,1.1,-1,0,.,1
